Sampled rows, rich in hits. Any-hit rate of the full collection: about 1.5%.
Keap1-Nrf2 PPI – Keap1-Nrf2 protein-protein interaction inhibitors, primary screen, biochemical, fluorescence polarization, single point; Kelch-like ECH-associated protein 1 (Homo sapiens), Q14145; Keap1 Kelch-Nrf2 peptide fluorescence polarization, 1536-well; inhibition, % at 9.4 µM; AID 504523, 2011; hit rate 0.15% among 340,000; in the data active = inhibition above about 12%;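 note: human Keap1 Kelch domain with fluorescein labeled Nrf2 9mer peptide probe; 0% = neutral control wells and 100% = peptide positive control; higher means more block of Keap1 binding to Nrf2 peptide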
Target sequence (Q14145 whole entry, looked up, the tested form may be a part): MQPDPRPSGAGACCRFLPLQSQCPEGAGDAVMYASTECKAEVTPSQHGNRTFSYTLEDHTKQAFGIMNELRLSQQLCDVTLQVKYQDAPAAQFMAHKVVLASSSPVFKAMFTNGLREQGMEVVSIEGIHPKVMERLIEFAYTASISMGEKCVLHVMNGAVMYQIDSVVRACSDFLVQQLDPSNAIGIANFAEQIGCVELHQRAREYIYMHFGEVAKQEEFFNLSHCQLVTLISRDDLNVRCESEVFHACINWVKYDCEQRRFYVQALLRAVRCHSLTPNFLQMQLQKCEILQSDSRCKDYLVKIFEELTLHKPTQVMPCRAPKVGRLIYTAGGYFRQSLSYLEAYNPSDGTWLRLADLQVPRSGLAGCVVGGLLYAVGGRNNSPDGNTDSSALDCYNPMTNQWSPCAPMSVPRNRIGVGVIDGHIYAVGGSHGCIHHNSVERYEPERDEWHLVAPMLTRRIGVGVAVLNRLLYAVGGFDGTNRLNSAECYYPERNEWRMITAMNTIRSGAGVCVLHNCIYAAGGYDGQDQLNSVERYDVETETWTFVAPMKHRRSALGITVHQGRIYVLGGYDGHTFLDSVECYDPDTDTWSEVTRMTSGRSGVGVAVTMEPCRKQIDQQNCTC
CAL PDZ FP-1 – CAL PDZ peptide-binding inhibitors, primary screen, biochemical, fluorescence polarization, Cer-tagged CAL PDZ, HTS; purified CAL PDZ, TMR-peptide fluorescence polarization, 1 h; inhibition, % at 20 µM; hit rate 0.02% among 330,000; AID 504414, 2011;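 active = highest replicate inhibition of at least 40%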;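 note: plate controls were DMSO neutral control wells for no effect and unlabeled competitor peptide control wells for full effect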
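System: tagged CAL PDZ domain. Schedule: 1 h room-temperature incubation prior to read. Signal: fluorescence polarization (mP). Measure: percent inhibition from loss of millipolarization.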
CAL PDZ FP-2 – untagged CAL PDZ binding inhibitors, primary screen, biochemical, fluorescence polarization, HTS; Golgi-associated PDZ and coiled-coil motif-containing protein (Homo sapiens), Q9HD26; purified CAL PDZ, TMR-peptide fluorescence polarization, 1 h; inhibition, % at 24.9 µM; hit rate 0.92% among 300,000; AID 602252, 2012;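 active = mean inhibition of at least 30% with at least half of replicates also reaching 30%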;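 note: 0% = DMSO neutral control and 100% = excess unlabeled competitor peptide PRC23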
CaV13 ICDI inh – Disruptors of the CACNA1D IQ motif to Ca2+-dependent inactivation inhibitor domain association, primary screening, Förster resonance energy transfer in intact living …; inhibition, % at 12.3 µM; HEK cells, CFP/YFP FRET ICDI-IQ, plate reader, 10 min; percent FRET-ratio fall versus neutral wells; hit rate 0.098% among 340,000; AID 743397;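 active = mean replicate inhibition of at least 30% and at least 1% of replicates passing that level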;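 note: 0% = median of the neutral control wells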
LANA DNA inh – inhibitors of KSHV C-LANA binding to DNA, primary screen, biochemical, fluorescence polarization, FAM-LBS DNA, MBP-C-LANA, single point; inhibition, % at 9 µM; hit rate 0.078% among 340,000; Kaposi's sarcoma herpesvirus LANA C-terminal domain (residues 932-1162) DNA binding;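 active = highest replicate inhibition at or above 60% at 9 µM, even if other replicates fall short; inactive = all replicates below 60% inhibition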;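 note: 0% = neutral control wells and 100% = 4 µM acridine orange control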
LANA-H2A inh – blockers of LANA interaction with H2A/H2B – biochemical, FP readout, HTS, primary screen. Protein LANA1 (Human herpesvirus 8 type P (isolate GK18)), Q9QR71. AID 2629, 2010. inhibition, % (concentration not given with the values). hit rate 0.6% among 320,000. cell-free LANA-H2A/H2B peptide, fluorescence polarization; in the data active = inhibition mostly above about 10%, no sharp cut-off; inactive = mostly below about 6.7%
Starred values were filed as active, the others as inactive; . = not tested or not shown.

SMILES | Keap1-Nrf2 PPI | CAL PDZ FP-1 | CAL PDZ FP-2 | CaV13 ICDI inh | LANA DNA inh | LANA-H2A inh
CCC1CN1P(=O)(c1ccccc1)N1CC1CC (stereo not given) | -1 | 0 | 113* | -5 | 0 | .
O=c1c2ccccc2nc(/C=C/c2ccc3c(c2)OCO3)n1-c1ccccc1 | -1 | 0 | -3 | -2 | -1 | 11*
CCN(CC)c1ccc(N=Cc2c(O)n(CCc3ccc(OC)c(OC)c3)c(=O)[nH]c2=O)cc1 | 0 | -1 | 1 | -6 | 1 | 6
Cc1cc(OC(C)C(=O)NCc2ccncc2)c2c3c(c(=O)oc2c1)CCC3 (stereo not given) | 2 | -1 | 31* | -16 | 0 | -1
COc1ccc(CCn2c(O)c(C=Nc3ccc(F)cc3)c(=O)[nH]c2=O)cc1OC | . | . | . | -16 | . | 15*
CCC(C)N1C(=O)/C(=C\c2cc3c4c(c2)CCCN4CCC3)C(=O)NC1=S (stereo not given) | -5 | 0 | 65* | -3 | 0 | -4
O=C1NC(=S)NC(=O)C1C1CCCCC1 | 1 | -1 | -3 | -6 | -2 | 15*
CCCCOC(=O)c1ccccc1C(=O)OCCCC | 1 | 0 | 42* | -5 | 1 | -2
CC/C(CC(c1ccccc1)c1c(O)c2ccccc2oc1=O)=N\NC(N)=S (stereo not given) | 1 | -1 | 65* | -5 | 1 | -5
Cc1cc(/C=C2\C(=O)NC(=O)N(c3ccc(Cl)cc3)C2=O)c(C)n1-c1sc2c(c1C#N)CCCC2 | -8 | -3 | -2 | -63 | 0 | 0
C/C(=N\N=C(N)N)c1ccccc1 | -5 | 1 | -4 | -4 | 0 | 10
CC(C)CCN1CCN(Cc2c(F)cccc2Cl)CC1CCO (stereo not given) | -6 | -4 | 1 | -19 | 1 | -1
CC(C)CC12CN3CCN(CC(C3)C1O)C2 (stereo not given) | -5 | -2 | 0 | -5 | 0 | 0.7*
CCC(CO)NC(=O)C1C=C2c3cccc4[nH]cc(c34)CC2N(C)C1 (stereo not given) | -4 | 1 | -8 | -5 | 3 | 9
COC1CCCCC1NCCc1ccccc1 (stereo not given) | 2 | -3 | -6 | -6 | 2 | 7
COc1ccc(C(CNC(=O)Cc2ccc(Cl)c(Cl)c2)N2CCCCC2)cc1 (stereo not given) | 0 | 0 | 61* | -9 | -1 | -5
CCOP(=S)(NN(Cc1ccccc1)C(=O)c1ccccc1)OCC | -5 | 0 | -3 | -3 | 1 | 1
CN1C(=O)C(C2CCCCC2)C(=O)N(C)C1=O | -5 | 0 | 1 | -6 | 4 | .
CC(C)C[C@H]1C(=O)N2CCC[C@H]2[C@]2(O)O[C@](NC(=O)[C@@H]3C=C4c5cccc6[nH]cc(c56)C[C@H]4N(C)C3)(C(C)C)C(=O)N12 | 34* | -1 | -2 | . | 67* | 8
c1ccc(-c2ccc(CN3Cc4ccccc4-n4nncc4C3)cc2)cc1 | . | . | . | -8 | . | .
Cc1cc(OC(C)C(=O)NCc2ccncc2)c2c3c(c(=O)oc2c1)CCCC3 (stereo not given) | 0 | -3 | -1 | -7 | -2 | 3
C=CCn1c(O)c(C(C)=NC(C)c2ccccc2)c(=O)[nH]c1=O (stereo not given) | 0 | 0 | -5 | -15 | 0 | 3
COC(=O)C1=C(c2ccc(OC)c(OC)c2)C[C@@H]2CC[C@H]1N2C(=O)N1CCC(O)CC1 | -8 | 0 | -3 | -6 | 1 | 1
COC(=O)C1=C(c2ccc(C(C)=O)cc2)C[C@@H]2CC[C@H]1N2C(=O)NCCO | -1 | 1 | 0 | -4 | 1 | -1
CCC(C)N1C(=O)/C(=C\c2ccc(N3CCCCCC3)cc2)C(=O)NC1=S (stereo not given) | -7 | -1 | . | -5 | -1 | -4
SMILES | Keap1-Nrf2 PPI | CAL PDZ FP-1 | CAL PDZ FP-2 | CaV13 ICDI inh | LANA DNA inh | LANA-H2A inh
O=c1[nH]c(=O)n(Cc2ccco2)c(O)c1C=NCc1cccs1 | -1 | . | -3 | -10 | 1 | -1
O=[N+]([O-])c1ccc(-c2ccccc2)c([As](=O)(O)O)c1 | -3 | 0 | . | -2 | 1 | 1
O=C1NC(=S)N(c2ccc(F)cc2)C(=O)/C1=C\c1ccoc1 | -19 | 2 | -5 | . | 88* | .
C=CCn1c(O)c(C(CC)=Nc2cccc(C(F)(F)F)c2)c(=O)[nH]c1=O | 1 | 0 | . | -4 | -2 | -3
C1CCC2S[C@H]3CCCCC3NC2C1 (stereo not given in full) | -3 | -1 | 58* | -5 | 0 | 3
NC(Cc1ccc(Cl)cc1)c1csc(Nc2ncccn2)n1 (stereo not given) | . | . | . | -5 | . | .
Fc1ccc(N2Cc3ccccc3-n3nncc3C2)cc1 | . | . | . | -6 | . | .
CC[C@H](C)[C@@H]1NC(=O)CNC(=O)c2csc(n2)[C@H](C(C)(C)O)OC(=O)C(C)(C)[C@H](CCCC(C)(Cl)Cl)OC(=O)c2csc1n2 | . | . | . | -3 | . | .
O=[N+]([O-])c1ccc2c(c1)C(c1ccccc1)=NCCN2 | 1 | 0 | 33* | -10 | -2 | -5
Cc1sc(-n2c(C)cc(C=C3C(=O)NC(=O)NC3=O)c2C)c(C#N)c1C | . | . | . | -3 | . | 17*
Cc1sc2c(c1C)C(c1ccc(C(C)(C)C)cc1)=NCC(=O)N2CC(=O)Nc1nccs1 | -4 | -1 | -6 | -4 | -2 | -3
O=C(NC1CCCCC1)N1Cc2cc(-c3cccc(F)c3)ccc2-n2nncc2C1 | . | . | . | -6 | . | .
Cc1ccc2c(C)c3ccc4ccccc4c3c[n+]2c1 | 1 | -2 | 38* | -14 | -7 | .
CN1CC(C(=O)c2cccc(C(F)(F)F)c2)C(c2ccc(Cl)cc2)C1 (stereo not given) | -4 | 1 | 59* | -4 | -2 | -6
CC(C)(O)C(=O)Nc1ccc([N+](=O)[O-])c(C(F)(F)F)c1 | 2 | 0 | 0 | . | 1 | 20*
COc1ccc(Nc2ncc(C(=O)N3CCC4(CC3)OCCO4)c3ccccc23)cc1 | -3 | 0 | 80* | -1 | 1 | 1
CCn1c(O)c(C=NCc2cccs2)c(=O)[nH]c1=O | -3 | 0 | 51* | -7 | -2 | 2
N/C(=N/[N+](=O)[O-])N1CCN(C(=O)Oc2ccc([N+](=O)[O-])cc2)CC1 | -5 | 0 | -2 | -5 | -1 | -1
